# Columns and labels:
# [1] = Oxidative metabolic stability in rat liver microsomes assessed as compound remaining at 1 uM after 30 mins; type: ADME, Microsome; settings: read-out: Stability
# Summary of the method: (§1)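 Test compound was incubated with mouse, rat or human liver microsomes for 30 min. The read-out is percent of parent compound remaining.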
# [2] = Oxidative metabolic stability in human liver microsomes assessed as compound remaining at 1 uM after 30 mins; type: ADME, Microsome; settings: read-out: Stability; summary of the method: as §1
# [3] = target: Mitogen-activated protein kinase 10 (Homo sapiens, UniProt P53779); assay: Inhibition of recombinant JNK3 using ser73 of c-jun as substrate preincubated for 15 mins measured after 60 mins by TR-FRET assay
# Summary of the method: (§2)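 Recombinant JNK enzyme assay run at 10 µM ATP. IC50 values are means of at least three experiments.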
# [4] = target: Mitogen-activated protein kinase 8 (Homo sapiens, UniProt P45983); assay: Inhibition of recombinant JNK1 using ser73 of c-jun as substrate preincubated for 15 mins measured after 60 mins by TR-FRET assay; summary of the method: as §2
# [5] = target: Mitogen-activated protein kinase 9 (Homo sapiens, UniProt P45984); assay: Inhibition of recombinant JNK2 using ser73 of c-jun as substrate preincubated for 15 mins measured after 60 mins by TR-FRET assay; summary of the method: as §2
# [6] = Oxidative metabolic stability in mouse liver microsomes assessed as compound remaining at 1 uM after 30 mins; type: ADME, Microsome; settings: read-out: Stability; summary of the method: as §1
# [7] = target: Mitogen-activated protein kinase 1 (Homo sapiens, UniProt P28482); assay: Inhibition of recombinant ERK2 using Ser383 of Elk-1 as substrate preincubated for 15 mins measured after 60 mins by TR-FRET assay
# [8] = target: Mitogen-activated protein kinase 14 (Homo sapiens, UniProt Q16539); assay: Inhibition of recombinant p38alpha Thr69/71 of ATF-2 as substrate preincubated for 15 mins measured after 60 mins by TR-FRET assay
# [9] = Apparent permeability from apical to basolateral side of MDCK2 cells at 5 uM after 120 mins by LC/MS/MS method; type: ADME, cell-based, Canis lupus familiaris, MDCK-II; settings: dog, MDCK
# [10] = tested on: MDR1; assay: Efflux ratio of permeability across MDCK2 expressing MDR1 at 5 uM after 120 mins by LC/MS/MS method; type: ADME, Canis lupus familiaris, MDCK-II; settings: dog, MDCK-MDR1
# Mitogen-activated protein kinase 8, sequence (P45983 whole entry): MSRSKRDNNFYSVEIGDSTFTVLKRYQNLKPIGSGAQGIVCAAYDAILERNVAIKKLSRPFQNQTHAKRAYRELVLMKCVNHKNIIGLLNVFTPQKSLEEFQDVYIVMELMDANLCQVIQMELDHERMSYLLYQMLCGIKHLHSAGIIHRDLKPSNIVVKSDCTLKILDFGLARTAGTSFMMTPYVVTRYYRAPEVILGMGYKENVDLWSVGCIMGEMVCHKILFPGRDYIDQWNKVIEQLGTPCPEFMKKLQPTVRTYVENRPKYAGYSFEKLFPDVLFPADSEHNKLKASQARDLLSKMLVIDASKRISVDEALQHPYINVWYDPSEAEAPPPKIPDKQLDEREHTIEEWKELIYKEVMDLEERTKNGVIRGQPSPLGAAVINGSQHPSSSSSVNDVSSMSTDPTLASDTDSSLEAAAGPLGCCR
# Mitogen-activated protein kinase 9, sequence (P45984 whole entry): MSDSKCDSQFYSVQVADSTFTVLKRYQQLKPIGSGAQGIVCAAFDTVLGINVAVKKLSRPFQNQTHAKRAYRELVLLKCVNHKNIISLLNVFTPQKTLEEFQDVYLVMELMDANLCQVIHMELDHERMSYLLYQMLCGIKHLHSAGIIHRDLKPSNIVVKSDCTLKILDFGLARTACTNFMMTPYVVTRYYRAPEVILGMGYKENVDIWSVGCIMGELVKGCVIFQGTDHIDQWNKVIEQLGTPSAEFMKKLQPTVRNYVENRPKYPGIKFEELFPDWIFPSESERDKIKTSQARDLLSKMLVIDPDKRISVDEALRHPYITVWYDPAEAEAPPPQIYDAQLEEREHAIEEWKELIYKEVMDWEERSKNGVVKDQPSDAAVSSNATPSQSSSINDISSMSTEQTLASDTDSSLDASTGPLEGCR
# Mitogen-activated protein kinase 10, sequence (P53779 whole entry): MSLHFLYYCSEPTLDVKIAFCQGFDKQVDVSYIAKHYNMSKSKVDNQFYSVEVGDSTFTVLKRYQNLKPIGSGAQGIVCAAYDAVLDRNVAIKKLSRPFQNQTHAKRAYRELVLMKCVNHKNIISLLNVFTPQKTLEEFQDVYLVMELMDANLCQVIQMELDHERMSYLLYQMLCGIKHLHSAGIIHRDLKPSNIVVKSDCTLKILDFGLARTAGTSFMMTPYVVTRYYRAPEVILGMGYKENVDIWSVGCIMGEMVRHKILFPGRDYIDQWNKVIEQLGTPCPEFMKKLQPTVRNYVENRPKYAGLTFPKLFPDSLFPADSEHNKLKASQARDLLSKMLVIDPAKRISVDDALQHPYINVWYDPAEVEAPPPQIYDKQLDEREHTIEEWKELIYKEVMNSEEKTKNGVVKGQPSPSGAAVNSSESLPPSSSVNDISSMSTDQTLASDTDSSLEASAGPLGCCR
# Mitogen-activated protein kinase 14, sequence (Q16539 whole entry): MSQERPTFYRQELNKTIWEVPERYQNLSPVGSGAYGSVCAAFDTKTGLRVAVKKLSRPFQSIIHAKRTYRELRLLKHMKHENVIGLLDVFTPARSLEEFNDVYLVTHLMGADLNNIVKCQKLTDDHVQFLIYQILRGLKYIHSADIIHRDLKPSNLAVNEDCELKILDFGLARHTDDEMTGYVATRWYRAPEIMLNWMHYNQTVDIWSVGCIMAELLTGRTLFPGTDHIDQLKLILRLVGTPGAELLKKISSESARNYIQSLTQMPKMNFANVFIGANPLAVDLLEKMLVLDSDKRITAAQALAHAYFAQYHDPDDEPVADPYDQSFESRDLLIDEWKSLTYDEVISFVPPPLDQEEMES
# Mitogen-activated protein kinase 1, sequence (P28482 whole entry): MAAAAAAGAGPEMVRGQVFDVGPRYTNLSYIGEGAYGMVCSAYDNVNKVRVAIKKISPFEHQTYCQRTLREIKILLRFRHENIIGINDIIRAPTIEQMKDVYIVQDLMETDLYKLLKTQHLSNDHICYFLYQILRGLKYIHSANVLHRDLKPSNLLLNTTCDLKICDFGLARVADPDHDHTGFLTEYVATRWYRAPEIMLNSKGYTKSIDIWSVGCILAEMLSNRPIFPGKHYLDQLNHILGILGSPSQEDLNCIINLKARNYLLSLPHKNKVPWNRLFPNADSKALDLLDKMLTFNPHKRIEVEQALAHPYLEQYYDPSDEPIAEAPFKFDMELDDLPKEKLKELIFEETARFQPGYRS
Compound,"remaining at 0.5 h, 1 µM [1]","remaining at 0.5 h, 1 µM [2]",IC50 [3],IC50 [4],IC50 [5],"remaining at 0.5 h, 1 µM [6]",IC50 [7],IC50 [8],"Papp A→B at 2 h, 5 µM [9]","efflux ratio at 2 h, 5 µM [10]"
O=C(Cn1c(=O)ccn2nccc12)Nc1scc(Br)c1-c1ncn[nH]1,71%,72%,0.008 µM,0.008 µM,0.074 µM,50%,–,–,–,–
O=C(Cc1ccc(F)c2cnccc12)Nc1scc(Br)c1-c1ncn[nH]1,5%,44%,0.024 µM,0.016 µM,0.068 µM,34%,–,–,–,–
O=C(Cc1cccc2ncc(C(F)(F)F)cc12)Nc1scc(Br)c1-c1nc[nH]n1,20%,37%,0.052 µM,0.021 µM,0.164 µM,3%,–,–,–,–
O=C(Cc1cc(F)cc2ncccc12)Nc1scc(Br)c1-c1ncn[nH]1,18%,42%,0.041 µM,0.014 µM,0.14 µM,5%,–,–,–,–
O=C(Cc1ccc(C(F)(F)F)c2ncccc12)Nc1scc(Cl)c1-c1ncn[nH]1,1%,32%,0.183 µM,0.081 µM,0.024 µM,3%,–,–,–,–
O=C(Cn1c(=O)ccc2c(C(F)(F)F)cccc21)Nc1scc(Br)c1-c1ncn[nH]1,1%,49%,0.071 µM,0.031 µM,0.193 µM,27%,–,–,–,–
O=C(Cn1c(=O)ccc2nc(C(F)(F)F)ccc21)Nc1scc(Br)c1-c1ncn[nH]1,2%,64%,0.014 µM,0.008 µM,0.038 µM,35%,–,–,–,–
O=C(CN1C(=O)CCc2ncccc21)Nc1scc(Br)c1-c1nccs1,0%,3%,0.015 µM,0.013 µM,0.145 µM,0%,–,–,–,–
N#Cc1csc(NC(=O)Cn2c(=O)ccc3cc(C(F)(F)F)ccc32)c1-c1cscn1,8%,32%,0.008 µM,0.002 µM,0.017 µM,17%,–,–,–,–
O=C(Cc1cc(C(F)(F)F)cc2ncccc12)Nc1scc(Br)c1-c1nnc[nH]1,16%,31%,0.28 µM,0.178 µM,0.337 µM,3%,–,–,–,–
O=C(Cc1cccc2ncc(F)cc12)Nc1scc(Br)c1-c1nc[nH]n1,17%,39%,0.03 µM,0.017 µM,0.092 µM,2%,–,–,–,–
O=C(Cn1c(=O)ccc2ccc(C(F)(F)F)cc21)Nc1scc(Br)c1-c1ncn[nH]1,25%,44%,0.009 µM,0.006 µM,0.021 µM,29%,–,–,–,–
O=C(Cn1c(=O)ccn2nc(C(F)(F)F)cc12)Nc1scc(Br)c1-c1ncn[nH]1,42%,48%,0.014 µM,0.003 µM,0.036 µM,3%,–,–,–,–
O=C(CN1C(=O)CCc2ccccc21)Nc1scc(Br)c1-c1ncn[nH]1,0%,24%,–,–,–,0%,–,–,–,–
O=C(Cn1c(=O)ccc2ccc(OC(F)(F)F)cc21)Nc1scc(Br)c1-c1ncn[nH]1,26%,29%,0.019 µM,0.011 µM,0.068 µM,10%,–,–,–,–
N#Cc1csc(NC(=O)Cn2c(=O)ccc3cc(C(F)(F)F)ccc32)c1-c1nccs1,76%,75%,0.009 µM,0.007 µM,0.053 µM,52%,–,–,–,–
N#Cc1csc(NC(=O)Cn2c(=O)ccc3cc(C(F)(F)F)ccc32)c1-c1ncco1,2%,24%,0.008 µM,0.004 µM,0.029 µM,4%,–,–,–,–
N#Cc1csc(NC(=O)CN2C(=O)CCc3ncccc32)c1-c1nccs1,1%,16%,0.011 µM,0.01 µM,0.062 µM,7%,–,–,–,–

# Continued, values first:
"remaining at 0.5 h, 1 µM [1]","remaining at 0.5 h, 1 µM [2]",IC50 [3],IC50 [4],IC50 [5],"remaining at 0.5 h, 1 µM [6]",IC50 [7],IC50 [8],"Papp A→B at 2 h, 5 µM [9]","efflux ratio at 2 h, 5 µM [10]",Compound
37%,46%,0.003 µM,0.001 µM,0.013 µM,33%,–,–,–,–,Cn1cnc(-c2c(Br)csc2NC(=O)CN2C(=O)CCc3ncccc32)n1
0%,11%,0.006 µM,0.007 µM,0.066 µM,0%,–,–,–,–,O=C(CN1C(=O)CCc2ncccc21)Nc1scc(Br)c1-c1ncco1
81%,80%,0.006 µM,0.005 µM,0.018 µM,84%,–,–,–,–,N#Cc1csc(NC(=O)CN2C(=O)CCc3ncccc32)c1-c1nc[nH]n1
43%,77%,0.006 µM,0.004 µM,0.021 µM,43%,–,–,–,–,O=C(Cn1c(=O)ccc2cnc(C(F)(F)F)cc21)Nc1scc(Br)c1-c1ncn[nH]1
60%,85%,0.007 µM,0.004 µM,0.008 µM,51%,–,–,–,–,O=C(Cn1c(=O)ccc2cnccc21)Nc1scc(Br)c1-c1ncn[nH]1
62%,59%,0.002 µM,0.001 µM,0.01 µM,44%,–,–,–,–,N#Cc1ccc2ccc(=O)n(CC(=O)Nc3scc(Br)c3-c3ncn[nH]3)c2c1
39%,64%,0.006 µM,0.002 µM,0.012 µM,16%,–,–,–,–,O=C(Cn1c(=O)ccc2cc(OC(F)(F)F)ccc21)Nc1scc(Br)c1-c1ncn[nH]1
46%,69%,0.002 µM,0.001 µM,0.01 µM,60%,> 50 µM,> 50 µM,34.3 nm/s,4.18,N#Cc1ccc2c(ccc(=O)n2CC(=O)Nc2scc(Br)c2-c2ncn[nH]2)c1

# Source: ChEMBL document CHEMBL1821697, “Design and synthesis of brain penetrant selective JNK inhibitors with improved pharmacokinetic properties for the prevention of neurodegeneration” (Bioorg Med Chem Lett, 2011)
